In ChEMBL document CHEMBL4152271, “Polypharmacological profile of 1,2-dihydro-2-oxo-pyridine-3-carboxamides in the endocannabinoid system” (Eur J Med Chem, 2018):
Calls of active or inactive are those of the source. The rule behind the calls is not given here.

Legend:
Monoglyceride lipase = biological target: T1, Monoglyceride lipase (Homo sapiens, UniProt Q99685); assay: Inhibition of MAGL in human U937 cells using 2-OG containing […] as substrate preincubated for 30 mins followed by substrate addition and measured after 15 mins by liquid scintillation spectroscopic method; assay type: cell-based
T1 sequence (Q99685 whole entry): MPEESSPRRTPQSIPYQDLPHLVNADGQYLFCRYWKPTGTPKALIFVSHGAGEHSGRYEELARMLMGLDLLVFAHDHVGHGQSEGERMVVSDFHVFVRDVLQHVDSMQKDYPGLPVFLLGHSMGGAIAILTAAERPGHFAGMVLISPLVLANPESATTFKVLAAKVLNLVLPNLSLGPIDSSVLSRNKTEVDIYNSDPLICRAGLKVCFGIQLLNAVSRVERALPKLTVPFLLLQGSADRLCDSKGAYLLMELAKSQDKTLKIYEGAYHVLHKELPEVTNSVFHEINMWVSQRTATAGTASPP
In short: (§1)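 U937 cell homogenate (100 µg) in 10 mM Tris-HCl, 1 mM EDTA, pH 8, 0.1% fatty acid-free BSA. Compound at 10 µM screening concentration, 30 min at 37 °C. FAAH: 100 nM AEA with 1 nM [³H]AEA tracer. MAGL: 1 µM 2-OG with 1 nM tritiated tracer. Both 15 min at 37 °C, stopped with CHCl₃:MeOH (1:1), aqueous phase counted.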

Cannabinoid receptor 1 [1] = biological target: T2, Cannabinoid receptor 1 (Homo sapiens, UniProt P21554); assay: Displacement of [3H]-CP55940 from human CB1 receptor expressed in CHO cell membranes after 90 mins
Cannabinoid receptor 2 [2] = biological target: T3, Cannabinoid receptor 2 (Homo sapiens, UniProt P34972); assay: Displacement of [3H]-CP55940 from human CB2 receptor expressed in CHO cell membranes after 90 mins
In short: (§2)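 Membranes expressing hCB1 or hCB2 (stably transfected CHO) in 50 mM Tris-HCl, 2.5 mM EDTA, 5 mM MgCl₂, 0.5% fatty acid-free BSA, pH 7.4. Nonspecific binding with 10 µM […]. GF/B filtration, radioactivity counted, Ki derived. Mean ± SD, at least 3 experiments in triplicate.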

Homo sapiens = organism: Homo sapiens; assay: Selectivity ratio of Ki for human CB1 receptor to Ki for human CB2 receptor
In short: as §2, with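 “7.4. Incubated with compound and 0.5 nM [³H]CP55,940 for 90 min at 30 °C.” for “7.4.”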

Cannabinoid receptor 1 [3] = biological target: T2, Cannabinoid receptor 1; assay: Agonist activity at human CB1 receptor expressed in CHO cell membranes after 90 mins by [35S]GTPgammaS binding assay; assay type: functional, cell-based
Cannabinoid receptor 2 [4] = biological target: T3, Cannabinoid receptor 2; assay: Agonist activity at human CB2 receptor expressed in CHO cell membranes after 90 mins by [35S]GTPgammaS binding assay; assay type: functional
In short: (§3)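 Membranes (5 µg) of hCB2-expressing cells in 50 mM Tris-HCl, 3 mM MgCl₂, 0.2 mM EDTA, 100 mM NaCl, 0.5% fatty acid-free BSA, pH 7.4, with 10 µM GDP and 0.1 nM [³⁵S]GTPγS. Kept on ice, started by vehicle or compound, 90 min at 30 °C. Nonspecific binding with 10 µM GTPγS. Filtered on GF/B, radioactivity counted. At least three experiments in triplicate, mean ± SD.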

Cannabinoid receptor 2 [5] = biological target: T3, Cannabinoid receptor 2; assay: Agonist activity at human CB2 receptor expressed in CHO cell membranes after 90 mins by [35S]GTPgammaS binding assay relative to control; assay type: functional; in short: as §3
[6] = biological target: T4, Fatty-acid amide hydrolase 1 (Homo sapiens, UniProt O00519); assay: Inhibition of FAAH in human U937 cells using AEA containing [ethanolamine-1-3H]AEA as substrate preincubated for 30 mins followed by substrate addition and measured after 15 mins by liquid scintillation spectroscopic method; assay type: cell-based; in short: as §1
T4 sequence (O00519 whole entry): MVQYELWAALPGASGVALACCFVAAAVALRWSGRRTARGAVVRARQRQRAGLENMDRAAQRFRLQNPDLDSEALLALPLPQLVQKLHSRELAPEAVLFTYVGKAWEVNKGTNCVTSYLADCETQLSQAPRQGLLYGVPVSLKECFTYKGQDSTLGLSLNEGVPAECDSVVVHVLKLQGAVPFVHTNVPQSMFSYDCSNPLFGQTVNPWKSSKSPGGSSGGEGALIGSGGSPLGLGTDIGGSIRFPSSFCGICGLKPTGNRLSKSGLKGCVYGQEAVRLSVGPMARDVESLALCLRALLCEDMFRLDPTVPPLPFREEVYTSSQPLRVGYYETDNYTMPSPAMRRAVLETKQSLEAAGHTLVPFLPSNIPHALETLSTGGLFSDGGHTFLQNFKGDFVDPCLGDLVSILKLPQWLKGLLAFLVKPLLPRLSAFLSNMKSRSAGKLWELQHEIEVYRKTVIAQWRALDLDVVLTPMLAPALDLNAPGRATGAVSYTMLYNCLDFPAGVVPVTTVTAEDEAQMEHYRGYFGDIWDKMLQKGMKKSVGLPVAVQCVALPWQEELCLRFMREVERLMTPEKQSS

[7] = biological target: T5, Monoacylglycerol lipase ABHD6 (Homo sapiens, UniProt Q9BV23); assay: Inhibition of human ABHD6 expressed in HEK293 cells using 2-OG as substrate preincubated for 30 mins followed by substrate addition and measured after 5 mins by liquid scintillation spectroscopic method; assay type: cell-based
T5 sequence (Q9BV23 whole entry): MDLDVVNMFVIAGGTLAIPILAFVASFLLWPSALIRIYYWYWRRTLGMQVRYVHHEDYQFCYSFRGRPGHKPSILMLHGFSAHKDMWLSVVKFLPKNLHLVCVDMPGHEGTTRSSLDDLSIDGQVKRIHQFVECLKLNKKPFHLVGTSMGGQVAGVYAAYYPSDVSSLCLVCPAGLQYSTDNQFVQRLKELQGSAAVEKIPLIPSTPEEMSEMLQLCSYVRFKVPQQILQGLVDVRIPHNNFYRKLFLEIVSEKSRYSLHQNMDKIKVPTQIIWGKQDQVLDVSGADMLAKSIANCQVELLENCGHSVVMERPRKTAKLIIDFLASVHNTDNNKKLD
In short: (§4)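 Homogenate (40 µg) of HEK293 cells stably transfected with hABHD6 or hABHD12, compound preincubated 30 min at 37 °C in […], 0.1% BSA, pH 7.6. DMSO vehicle; WWL70 10 µM or THL 20 µM as positive controls. 10 µM 2-OG added for 5 min at 37 °C, stopped with CHCl₃:MeOH. Aqueous phase counted; no-enzyme blanks and non-transfected HEK293 hydrolysis subtracted.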

[8] = biological target: T6, Lysophosphatidylserine lipase ABHD12 (Homo sapiens, UniProt Q8N2K0); assay: Inhibition of human ABHD12 expressed in HEK293 cells using 2-OG as substrate preincubated for 30 mins followed by substrate addition and measured after 5 mins by liquid scintillation spectroscopic method; assay type: cell-based; in short: as §4
T6 sequence (Q8N2K0 whole entry): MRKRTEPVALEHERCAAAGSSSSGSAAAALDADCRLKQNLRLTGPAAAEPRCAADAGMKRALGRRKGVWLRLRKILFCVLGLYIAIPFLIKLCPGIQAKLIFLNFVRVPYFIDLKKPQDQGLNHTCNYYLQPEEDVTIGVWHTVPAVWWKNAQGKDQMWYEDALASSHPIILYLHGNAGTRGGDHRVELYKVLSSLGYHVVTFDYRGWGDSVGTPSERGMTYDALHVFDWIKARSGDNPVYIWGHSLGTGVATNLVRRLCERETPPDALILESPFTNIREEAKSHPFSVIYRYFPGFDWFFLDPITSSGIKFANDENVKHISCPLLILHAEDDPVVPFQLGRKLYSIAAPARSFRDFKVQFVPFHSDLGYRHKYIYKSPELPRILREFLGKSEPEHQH

U-937 [9] = assay: Cytotoxicity against human U937 cells assessed as decrease in cell viability at 0.6 to 40 uM after 48 hrs by MTT assay; assay type: functional, cell-based
In short: (§5)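 U251MG (EMEM, 10% FBS) or U937 (RPMI 1640, 10% FBS) cells plated at 4x10³/well for 24h, then exposed to compounds (0–40 µM) for 48 h at 37°C. MTT reduction, formazan read at 595 nm. Viability as % of untreated control. Five independent experiments in triplicate, mean ± SD, ANOVA with Bonferroni.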

U-251 = assay: Cytotoxicity against human U251MG cells assessed as decrease in cell viability at 0.6 to 40 uM after 48 hrs by MTT assay; assay type: functional, cell-based; in short: as §5
U-937 [10] = assay: Inhibition of [ethanolamine-1-3H]AEA/unlabeled AEA uptake in human U937 cells preincubated for 15 mins followed by [ethanolamine-1-3H]AEA/unlabeled AEA addition and measured after 15 mins by scintillation counting method; assay type: functional, cell-based
In short: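 Intact U937 cells (0.5x10⁶ per sample) in RPMI, preincubated with compound for 15 min at 37 °C. Then 1 nM [ethanolamine-1-³H]AEA plus unlabeled AEA (final 100 nM) added for 15 min. Stopped by rapid filtration and ice-cold PBS/1% BSA washes, radioactivity counted. At least three experiments in triplicate, mean ± SD.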

T3 sequence (P34972 whole entry): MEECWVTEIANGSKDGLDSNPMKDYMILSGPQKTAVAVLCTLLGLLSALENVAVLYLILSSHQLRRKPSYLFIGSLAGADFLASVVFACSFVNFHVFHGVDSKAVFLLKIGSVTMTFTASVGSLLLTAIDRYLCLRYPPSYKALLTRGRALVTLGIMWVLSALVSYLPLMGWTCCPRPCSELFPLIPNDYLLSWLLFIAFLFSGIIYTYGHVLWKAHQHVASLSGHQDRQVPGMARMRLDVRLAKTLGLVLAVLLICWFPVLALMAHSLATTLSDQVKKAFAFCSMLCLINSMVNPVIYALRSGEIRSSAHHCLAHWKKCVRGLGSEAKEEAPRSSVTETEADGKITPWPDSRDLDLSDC
T2 sequence (P21554 whole entry): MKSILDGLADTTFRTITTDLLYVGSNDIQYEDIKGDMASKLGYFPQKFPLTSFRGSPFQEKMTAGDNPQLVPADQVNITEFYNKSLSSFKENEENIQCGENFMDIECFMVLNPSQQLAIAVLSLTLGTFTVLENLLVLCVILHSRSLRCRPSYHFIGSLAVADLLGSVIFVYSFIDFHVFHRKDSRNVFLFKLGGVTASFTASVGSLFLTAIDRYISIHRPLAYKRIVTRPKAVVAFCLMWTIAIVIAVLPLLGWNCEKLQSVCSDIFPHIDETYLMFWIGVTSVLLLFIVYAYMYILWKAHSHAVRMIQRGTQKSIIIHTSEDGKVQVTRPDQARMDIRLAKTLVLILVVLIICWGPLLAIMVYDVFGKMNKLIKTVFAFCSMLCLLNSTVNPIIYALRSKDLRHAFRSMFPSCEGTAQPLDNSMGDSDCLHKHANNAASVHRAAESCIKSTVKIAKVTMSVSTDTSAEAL

SMILES	IC50 (Monoglyceride lipase) [µM]	Ki (Cannabinoid receptor 1 [1]) [µM]	Ki (Cannabinoid receptor 2 [2]) [µM]	Ratio Ki (Homo sapiens)	EC50 (Cannabinoid receptor 1 [3]) [µM]	EC50 (Cannabinoid receptor 2 [4]) [µM]	Emax (Cannabinoid receptor 2 [5]) [%]	IC50 [6] [µM]	IC50 [7] [µM]	IC50 [8] [µM]	Activity (U-937 [9])	Activity (U-251)	IC50 (U-937 [10]) [µM]
Cc1c(-c2ccccc2)cn(Cc2ccc(F)cc2)c(=O)c1C(=O)NC1CCCCCC1	> 10	0.0231	0.0069	2 to 54	0.237	0.012	39	0.07	> 10	2.5	Active	inactive	
O=C(NC1CCCCCC1)c1c(-c2ccccc2)ccn(Cc2ccc(F)cc2)c1=O	> 10	> 10	0.187	2 to 54		0.501	134	> 10	> 10	> 10	Active	inactive	> 10
O=C(NC1CCCCCC1)c1c(-c2ccccc2)c(-c2ccccc2)cn(Cc2ccc(F)cc2)c1=O	> 10	> 10	> 10	2 to 54				> 10	> 10	> 10			> 10
COc1ccc(-c2ccn(Cc3ccc(F)cc3)c(=O)c2C(=O)NC2CCCCCC2)cc1	> 10	> 10	> 10	2 to 54				> 10	> 10	> 10			> 10
O=C(NC1CCCCCC1)c1c(-c2ccccc2)c(Br)cn(Cc2ccc(F)cc2)c1=O	> 10	> 10	0.437	2 to 54		0.316	176	> 10	3	> 10			> 10
COc1ccc(-c2cc(C(=O)NC3CCCCCC3)c(=O)n(Cc3ccc(F)cc3)c2)cc1											Active	inactive	
CCCCCCC(C)(C)c1ccc([C@@H]2C[C@H](O)CC[C@H]2CCCO)c(O)c1							196						
Cc1ccn(Cc2ccc(F)cc2)c(=O)c1C(=O)NC1CCCCCC1	> 10	0.0117	0.0059	2 to 54	0.069	0.0019	128	8.8	> 10	> 10	Active	inactive	1.8
COc1ccc(-c2c(Br)cn(Cc3ccc(F)cc3)c(=O)c2C(=O)NC2CCCCCC2)cc1	> 10	> 10	> 10	2 to 54				> 10	> 10	> 10			> 10
COc1ccc(C(=O)c2c(C)n(CCN3CCOCC3)c3cc(I)ccc23)cc1						0.167	35						
COc1ccc(-c2cn(Cc3ccc(F)cc3)c(=O)c(C(=O)NC3CCCCCC3)c2-c2ccccc2)cc1	> 10	> 10	> 10	2 to 54				> 10	> 10	> 10			> 10
Cc1ccnc(OCc2ccc(F)cc2)c1C(=O)NC1CCCCCC1	> 10	0.131	0.0463	2 to 54	0.229	0.031	127	> 10	> 10	> 10	Active	inactive	0.58
